Reference: publication PMC8268672 (Bioorganic Chemistry, 2021)
In brackets after ≈: the same amount, converted by molar mass. Like-named read-outs stand apart in the source and are kept apart here.

Key:
[1] = system: Cryptococcus neoformans (ATCC 9011); assay: MIC, broth microdilution; format: cell-based; details: ATCC9011, read-out: Minimum inhibitory concentration (MIC), CN
In short: (§1)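 Antifungal MICs by CLSI broth microdilution in Sabouraud liquid medium. Test compounds and standard drugs are serially diluted two-fold from 512 to 0.25. The fungal broth culture is grown 24 h at 35 °C to a 0.5 McFarland turbidity, then adjusted with sterile solution to the final inoculum.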

[2] = system: Bacillus cereus (NCIM-2458); assay: Agar disk diffusion, inhibition zone; format: cell-based; details: 100 µg/8 mm disc, triplicate, mean ± SD
[3] = system: Salmonella typhimurium (NCIM-2501); assay: Agar disk diffusion, inhibition zone; format: cell-based; details: 100 µg/8 mm disc, triplicate, mean ± SD
Para-influenza-3 virus = assay: CPE reduction assay in Vero cells; format: cell-based, Parainfluenza-3 virus; details: Vero, read-out: Antiviral EC50, Para-influenza-3 virus
Influenza B B/Ned/537/05 = assay: CPE reduction assay in MDCK cells; format: cell-based; details: Influenza B virus, read-out: Antiviral EC50, Influenza B B/Ned/537/05, MTS
Punta Toro virus = assay: CPE reduction assay in Vero cells; format: cell-based; details: read-out: Antiviral EC50, Punta Toro virus
[4] = system: Aspergillus fumigatus (NCIM 2081); assay: MIC, broth microdilution; format: cell-based; details: NCIM2081, read-out: Minimum inhibitory concentration (MIC), AF
In short: as §1

Human Coronavirus (229E) = assay: CPE reduction assay in HEL cells; format: cell-based; details: read-out: Antiviral EC50, Human Coronavirus (229E)
Yellow Fever virus = assay: microbe, parasite or virus in culture; format: cell-based; details: Yellow fever virus, Vero, read-out: Antiviral EC50, Yellow Fever virus
MT4 cells = details: MT4 cell cultures; colorimetric MTT cell viability assay
[5] = system: Cryptococcus neoformans (ATCC 9011); assay: Agar disk diffusion, inhibition zone; format: cell-based; details: 100 µg/8 mm disc, triplicate, mean ± SD
[6] = system: Klebsiella aerogenes (NCIM-2098); assay: Agar disk diffusion, inhibition zone; format: cell-based; details: 100 µg/8 mm disc, triplicate, mean ± SD
[7] = system: Bacillus cereus (NCIM-2458); assay: MIC, broth microdilution; format: cell-based; details: NCIM2458, read-out: Minimum inhibitory concentration (MIC), BC
In short: (§2)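 Broth microdilution per CLSI in Mueller-Hinton broth, using two-fold serial dilutions of test compound and reference drugs from 512 to 0.25. Bacterial broth cultures were grown 2-6 h to 0.5 McFarland turbidity, then diluted with sterile solution to the final inoculum. MIC is reported in µg/mL.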

[8] = system: Human embryonic lung (HEL) cells; details: HEL cell cultures; microscopically detectable alteration of normal cell morphology
[9] = system: Staphylococcus aureus (ATCC 29213); assay: MIC, broth microdilution; format: cell-based; details: ATCC29213, read-out: Minimum inhibitory concentration (MIC), SA
In short: (§3)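 Antibacterial MICs by CLSI broth microdilution in Mueller-Hinton broth. Test compounds and standard drugs are serially diluted two-fold from 512 to 0.25. The bacterial broth culture is grown 2-6 h to a 0.5 McFarland turbidity, then adjusted with sterile solution to the final inoculum.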

[10] = system: Aspergillus fumigatus (NCIM 2081); assay: Agar disk diffusion, inhibition zone; format: cell-based; details: 100 µg/8 mm disc, triplicate, mean ± SD
[11] = system: Pseudomonas aeruginosa (MCCB 0035); assay: MIC, broth microdilution; format: cell-based; details: read-out: Minimum inhibitory concentration (MIC), PA
In short: as §2

[12] = system: Influenza A/H3N2 A/HK/7/87; assay: CPE reduction assay in MDCK cells; format: cell-based; details: Influenza A virus
[13] = system: Escherichia coli (ATCC 8739); assay: MIC, broth microdilution; format: cell-based; details: ATCC8739, read-out: Minimum inhibitory concentration (MIC), EC
In short: as §2

Sindbis virus = assay: CPE reduction assay in Vero cells; format: cell-based; details: read-out: Antiviral EC50, Sindbis virus
[14] = system: Streptococcus pneumonia (ATCC 49619); assay: Agar disk diffusion, inhibition zone; format: cell-based; details: 100 µg/8 mm disc, triplicate, mean ± SD
[15] = system: Aspergillus niger (NCIM 2191); assay: MIC, broth microdilution; format: cell-based; details: NCIM2191, read-out: Minimum inhibitory concentration (MIC), AN
In short: as §1

[16] = system: Staphylococcus aureus (ATCC 29213); assay: Agar disk diffusion, inhibition zone; format: cell-based; details: 100 µg/8 mm disc, triplicate, mean ± SD
In short: (§4)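 Agar disk diffusion on Mueller-Hinton agar plates seeded with a standard bacterial suspension. Test compound stock in DMSO, diluted with distilled water; 8 mm sterile filter-paper discs soaked in the solution. Ampicillin was the reference. Plates incubated at 35 °C for 24 h, in triplicate. Read-out is the average inhibition-zone diameter (mm) around each disc.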

[17] = system: Candida albicans (NCIM 2087); assay: Agar disk diffusion, inhibition zone; format: cell-based; details: 100 µg/8 mm disc, triplicate, mean ± SD
Reovirus-1 = assay: CPE reduction assay in Vero cells; format: cell-based; details: read-out: Antiviral EC50, Reovirus-1
Vaccinia virus = assay: microbe, parasite or virus in culture; format: cell-based; details: Orthopoxvirus vaccinia, HEL, read-out: Antiviral EC50, Vaccinia virus
Vero cells = details: Vero cell cultures; microscopically detectable alteration of normal cell morphology
[18] = system: Lactobacillus casei (NCIM-2651); assay: Agar disk diffusion, inhibition zone; format: cell-based; details: 100 µg/8 mm disc, triplicate, mean ± SD
Coxsackie virus B4 = assay: CPE reduction assay in Vero cells; format: cell-based; details: Enterovirus B, read-out: Antiviral EC50, Coxsackie virus B4
[19] = system: Madin Darby canine kidney (MDCK) cells; details: dog
[20] = system: Aspergillus niger (NCIM 2191); assay: Agar disk diffusion, inhibition zone; format: cell-based; details: 100 µg/8 mm disc, triplicate, mean ± SD
In short: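 For the fungal strain, discs soaked in test compound solution (DMSO stock diluted with distilled water) sat on seeded Mueller-Hinton agar. Clotrimazole was the reference. Incubation ran 48 h at 35 °C, in triplicate. Zone of growth inhibition recorded in mm as the mean diameter around each disc.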

[21] = system: Influenza A/H1N1 A/Ned/378/05; assay: CPE reduction assay in MDCK cells; format: cell-based; details: Influenza A virus
Adeno virus-2 = assay: CPE reduction assay in HEL cells; format: cell-based; details: read-out: Antiviral EC50, Adeno virus-2
[22] = system: Escherichia coli (ATCC 8739); assay: Agar disk diffusion, inhibition zone; format: cell-based; details: 100 µg/8 mm disc, triplicate, mean ± SD
In short: as §4

[23] = system: Pseudomonas aeruginosa (MCCB 0035); assay: Agar disk diffusion, inhibition zone; format: cell-based; details: 100 µg/8 mm disc, triplicate, mean ± SD
[24] = system: Candida albicans (NCIM 2087); assay: MIC, broth microdilution; format: cell-based; details: NCIM2087, read-out: Minimum inhibitory concentration (MIC), CA
In short: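 CLSI broth microdilution in Sabouraud liquid medium, with test compound two-fold serially diluted from 512 to 0.25. Fungal broth culture grown 24 h at 35 °C to 0.5 McFarland turbidity, then adjusted with sterile solution to a final […] inoculum. MIC expressed in µg/mL.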

[25] = system: Klebsiella aerogenes (NCIM-2098); assay: MIC, broth microdilution; format: cell-based; details: NCIM2098, read-out: Minimum inhibitory concentration (MIC), KA
In short: as §3

[26] = read-out: Antiviral EC50, Influenza A/H3N2 A/HK/7/87, MTS
[27] = read-out: Antiviral EC50, Influenza A/H3N2 A/HK/7/87, visual CPE score
[28] = read-out: Antiviral EC50, Influenza A/H1N1 A/Ned/378/05, MTS
[29] = read-out: Antiviral EC50, Influenza A/H1N1 A/Ned/378/05, visual CPE score

Structure (SMILES)	MIC [1]	Diameter of growth inhibition zone, BC [2]	Diameter of growth inhibition zone, ST [3]	EC50 (Para-influenza-3 virus)	EC50 (Influenza B B/Ned/537/05)	EC50 (Punta Toro virus)	MIC [4]	EC50 (Human Coronavirus (229E))	EC50 (Yellow Fever virus)	Minimum cytotoxic conc. (MT4 cells)	Diameter of growth inhibition zone, CN [5]	Diameter of growth inhibition zone, KA [6]	MIC [7]	Minimum cytotoxic conc. [8]	MIC [9]	Diameter of growth inhibition zone, AF [10]	MIC [11]	EC50 [12, 26]	EC50 [12, 27]	MIC [13]	also measured
Cc1ccc(S(=O)(=O)N2C(=O)CSC2c2ccccc2Cl)cc1 (stereo not drawn) [5e, 2-(2-Chlorophenyl)-3-[(4-methylphenyl)sulfonyl]-1,3-thiazolidin-4-one]	16 µg/mL (≈ 43.5 µM)	10 ± 0.7 mm	10 ± 0.72 mm	> 100 µM	> 100 µM	> 100 µM	64 µg/mL (≈ 174 µM)	> 100 µM	> 100 µM	>125 µM	12 ± 0.9 mm	12 ± 0.5 mm	64 µg/mL (≈ 174 µM)	>100 µM	64 µg/mL (≈ 174 µM)	9.6 ± 1.2 mm	32 µg/mL (≈ 87 µM)	> 100 µM	> 100 µM	16 µg/mL (≈ 43.5 µM)	EC50 (Sindbis virus): > 100 µM; Diameter of growth inhibition zone, SP [14]: 10 ± 1.32 mm; MIC [15]: 32 µg/mL (≈ 87 µM); Diameter of growth inhibition zone, SA [16]: 17 ± 3.6 mm; Diameter of growth inhibition zone, CA [17]: 10.8 ± 1.5 mm; EC50 (Reovirus-1): > 100 µM; EC50 (Vaccinia virus): > 100 µM; Minimum cytotoxic conc. (Vero cells): >100 µM; Diameter of growth inhibition zone, LC [18]: 14 ± 0.3 mm; EC50 (Coxsackie virus B4): > 100 µM; Cytotoxicity, Minimum cytotoxic conc. [19]: >100 µM; Diameter of growth inhibition zone, AN [20]: 10.2 ± 0.9 mm; EC50 [21, 28]: > 100 µM; EC50 [21, 29]: > 100 µM; EC50 (Adeno virus-2): > 100 µM; Diameter of growth inhibition zone, EC [22]: 19 ± 0.69 mm; Diameter of growth inhibition zone, PA [23]: 18 ± 0.55 mm; MIC [24]: 32 µg/mL (≈ 87 µM); MIC [25]: 32 µg/mL (≈ 87 µM)
Cc1ccc(S(=O)(=O)N2C(=O)CSC2c2ccc(Cl)cc2)cc1 (stereo not drawn) [5g, 2-(4-Chlorophenyl)-3-[(4-methylphenyl)sulfonyl]-1,3-thiazolidin-4-one]	16 µg/mL (≈ 43.5 µM)	18 ± 0.33 mm	12 ± 0.9 mm	> 100 µM	> 100 µM	> 100 µM	16 µg/mL (≈ 43.5 µM)	> 100 µM	> 100 µM	>125 µM	12 ± 1.8 mm	12 ± 0.12 mm	8 µg/mL (≈ 21.7 µM)	>100 µM	4 µg/mL (≈ 10.9 µM)	13 ± 0.63 mm	8 µg/mL (≈ 21.7 µM)	> 100 µM	> 100 µM	4 µg/mL (≈ 10.9 µM)	EC50 (Sindbis virus): > 100 µM; Diameter of growth inhibition zone, SP [14]: 12 ± 1.43 mm; MIC [15]: 8 µg/mL (≈ 21.7 µM); Diameter of growth inhibition zone, SA [16]: 22 ± 0.63 mm; Diameter of growth inhibition zone, CA [17]: 20 ± 1.5 mm; EC50 (Reovirus-1): > 100 µM; EC50 (Vaccinia virus): > 100 µM; Minimum cytotoxic conc. (Vero cells): >100 µM; Diameter of growth inhibition zone, LC [18]: 14 ± 0.4 mm; EC50 (Coxsackie virus B4): > 100 µM; Cytotoxicity, Minimum cytotoxic conc. [19]: >100 µM; Diameter of growth inhibition zone, AN [20]: 18 ± 1.1 mm; EC50 [21, 28]: > 100 µM; EC50 [21, 29]: > 100 µM; EC50 (Adeno virus-2): > 100 µM; Diameter of growth inhibition zone, EC [22]: 23 ± 0.32 mm; Diameter of growth inhibition zone, PA [23]: 24 ± 1.5 mm; MIC [24]: 8 µg/mL (≈ 21.7 µM); MIC [25]: 32 µg/mL (≈ 87 µM)
Cc1ccc(S(=O)(=O)N2C(=O)CSC2c2ccccc2F)cc1 (stereo not drawn) [5h, 2-(2-Fluorophenyl)-3-[(4-methylphenyl)sulfonyl]-1,3-thiazolidin-4-one]	8 µg/mL (≈ 22.8 µM)	14 ± 0.62 mm	14 ± 1.3 mm	> 100 µM	> 100 µM	> 100 µM	16 µg/mL (≈ 45.5 µM)	> 100 µM	> 100 µM	111 µM	19 ± 1.1 mm	10 ± 0.5 mm	16 µg/mL (≈ 45.5 µM)	>100 µM	8 µg/mL (≈ 22.8 µM)	15 ± 1.2 mm	8 µg/mL (≈ 22.8 µM)	> 100 µM	> 100 µM	4 µg/mL (≈ 11.4 µM)	EC50 (Sindbis virus): > 100 µM; Diameter of growth inhibition zone, SP [14]: 10 ± 1.7 mm; MIC [15]: 32 µg/mL (≈ 91.1 µM); Diameter of growth inhibition zone, SA [16]: 19 ± 1.1 mm; Diameter of growth inhibition zone, CA [17]: 15 ± 0.56 mm; EC50 (Reovirus-1): > 100 µM; EC50 (Vaccinia virus): > 100 µM; Minimum cytotoxic conc. (Vero cells): >100 µM; Diameter of growth inhibition zone, LC [18]: 19 ± 1.2 mm; EC50 (Coxsackie virus B4): > 100 µM; Cytotoxicity, Minimum cytotoxic conc. [19]: >100 µM; Diameter of growth inhibition zone, AN [20]: 12 ± 0.66 mm; EC50 [21, 28]: > 100 µM; EC50 [21, 29]: > 100 µM; EC50 (Adeno virus-2): > 100 µM; Diameter of growth inhibition zone, EC [22]: 23.8 ± 0.9 mm; Diameter of growth inhibition zone, PA [23]: 20 ± 0.6 mm; MIC [24]: 32 µg/mL (≈ 91.1 µM); MIC [25]: 64 µg/mL (≈ 182 µM)
